PMC10586269 (ACS Omega, 2023)
Marks after values point to notes of the source that are not given here.

How the values were obtained:
[1] = biological target: human Hsp90β-NTD (Homo sapiens, UniProt P08238); format: binding; conditions: 10 μM compound, FITC-GDA displacement
Summary of the method: (§1)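 Ni-affinity-purified Hsp90 N-terminal domain (PfHsp90-NTD or human Hsp90β-NTD, expressed in E. coli), 100 nM final, mixed with 5 nM FITC-geldanamycin. FP read at 480 nm excitation and 535 nm emission, converted to percent bound FITC-GDA versus the DMSO control.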

[2] = biological target: T1, PfHsp90-NTD (Plasmodium falciparum, UniProt Q8IC05); assay: Equilibrium binding kinetics by MP-SPR
Summary of the method: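 PfHsp90-NTD (20 μg/mL) was immobilised by amine coupling on a carboxymethyl dextran gold chip for multiparametric SPR. Running buffer was PBS with 0.005% Tween 20 and 20 mM EDTA, pH 7.4. Test compound (0–2000/5000 nM) was injected at 50 μL/min, with association for 1 min and dissociation for 9 min at room temperature. Signals were subtracted against a protein-free reference channel and buffer blanks.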

[3] = biological target: T1, PfHsp90-NTD; assay: Competition binding, FITC-geldanamycin fluorescence polarization assay, PfHsp90; conditions: read-out: FP inhibition % PfHsp90 [10 μM]
Summary of the method: as §1

T1 sequence (Q8IC05 1-215): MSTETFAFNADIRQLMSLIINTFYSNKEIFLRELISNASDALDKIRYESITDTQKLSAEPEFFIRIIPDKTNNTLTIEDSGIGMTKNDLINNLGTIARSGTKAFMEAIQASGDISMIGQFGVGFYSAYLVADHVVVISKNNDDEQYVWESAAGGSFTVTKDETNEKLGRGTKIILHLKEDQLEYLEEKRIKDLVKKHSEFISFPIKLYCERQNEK
human Hsp90β-NTD, sequence (P08238 1-226): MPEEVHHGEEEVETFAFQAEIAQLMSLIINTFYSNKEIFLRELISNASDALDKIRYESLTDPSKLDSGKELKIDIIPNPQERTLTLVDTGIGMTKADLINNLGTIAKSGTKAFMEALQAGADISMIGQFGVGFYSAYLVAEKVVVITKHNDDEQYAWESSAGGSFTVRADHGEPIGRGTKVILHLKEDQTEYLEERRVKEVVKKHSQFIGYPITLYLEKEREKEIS

COc1ccc2c(c1)[nH]c1c(C)nccc12 [harmine]
FP inhibition% human Hsp90 [10 μM] [1]: no inhibition
Kd ([2]; KD, Kd/Ka): 1820 ± 100 nM
Ka ([2]; association): 17.6 ± 14.9 1/Ms (×10^3)
Kd ([2]; dissociation rate): 3.20 ± 4.8 1/s (×10^–6)
inhibition at 10 µM [3]: 7 ± 6%
